In assay [1] the test system is Plasmodium falciparum. Briefly: Inhibition of Plasmodium falciparum protein farnesyltransferase at 50 nM by scintillation proximity assay. (SPA uses beads or plates that emit light when radiolabelled molecules are held near them.)
The subject of assay [2] is Plasmodium falciparum. In words: Inhibition of Plasmodium falciparum protein farnesyltransferase at 5 nM by scintillation proximity assay.
Assay [3] has as its system Plasmodium falciparum. In words: Inhibition of Plasmodium falciparum protein farnesyltransferase at 0.5 nM by scintillation proximity assay.
For assay [4], the system named is Plasmodium falciparum. In words: Antimalarial activity against Plasmodium falciparum 3D7. The class given is functional. As to conditions: Plasmodium falciparum, 3D7; read-out: ED50 (the source's name). In outline: (§1)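 Asynchronous culture in type A+ erythrocytes at 0.5% parasitemia and 0.5% hematocrit, grown in RPMI-1640 with 20% heat-inactivated human A+ plasma. Compound was serially diluted from a top final 5 µM, with DMSO vehicle as 100% growth. Plates ran 48 h at 37 °C under 5% CO2/5% O2/90% N2, then [3H]-hypoxanthine (0.3 µCi) for 24 h. Filter-harvested counts were corrected for the uninfected-RBC background. ED50 by linear regression; duplicates averaged.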

The subject of assay [5] is Plasmodium falciparum. In words: Antimalarial activity against Plasmodium falciparum K1. The class given is functional. As to conditions: Plasmodium falciparum, K1; read-out: ED50 (the source's name). Summed up:
as §1

The results in this text go back to ChEMBL document CHEMBL1148785, “Second generation tetrahydroquinoline-based protein farnesyltransferase inhibitors as antimalarials” (J Med Chem, 2007).

The structures appear in SMILES notation. pEC50: −log10 of the molar value.

A word on the inhibition: it is the percentage by which the read-out fell short of the control. A high value points to a strong effect. Regarding `Cn1cncc1CN1CC(N(CCCN)S(=O)(=O)c2ccccn2)Cc2cc(C#N)ccc21` (configuration not stated), the values for the inhibition in the assay with Plasmodium falciparum [1], in the assay on Plasmodium falciparum [2] and in the assay on Plasmodium falciparum [3] were 32%, 7% and 0%, respectively. Further, the pEC50 in the assay with Plasmodium falciparum [4] and with Plasmodium falciparum [5] was less than 5.30 in each case.
For the compound `COC(=O)N(C)CCCCN(C1Cc2cc(C#N)ccc2N(Cc2cncn2C)C1)S(=O)(=O)c1ccccn1` (configuration not stated), the inhibition with Plasmodium falciparum [1] was 90%; in the assay on Plasmodium falciparum [2], 59%; with Plasmodium falciparum [3] it was 15%. The results for the pEC50 with Plasmodium falciparum [4] and in the assay on Plasmodium falciparum [5] were 6.64 and 6.40, respectively.
For `Cn1cncc1CN1CC(N(CC2CCN(C(=O)OCc3ccccc3)CC2)S(=O)(=O)c2ccccn2)Cc2cc(C#N)ccc21` (configuration not stated), in that order: 98%, 13%, 66%, 6.26 and 6.19.
For `Cn1cnc(S(=O)(=O)N(CCNC(=O)OC(C)(C)C)C2Cc3cc(C#N)ccc3N(Cc3cncn3C)C2)c1` (configuration not stated), the results for the inhibition with Plasmodium falciparum [1], in the assay with Plasmodium falciparum [2] and with Plasmodium falciparum [3] were 99%, 90% and 28%, respectively. Besides, the pEC50 with Plasmodium falciparum [4] was 6.34; in the assay with Plasmodium falciparum [5], 7.12.
For `Cn1cnc(CN2CC(N(CCNC(=O)OC(C)(C)C)S(=O)(=O)c3cn(C)cn3)Cc3cc(-c4ccccc4)ccc32)c1` (configuration not stated), in that order: 98%, 81%, 18%, 5.62 and 6.12.
`Cn1cncc1CN1CC(N(Cc2ccc(S(C)(=O)=O)cc2)S(=O)(=O)c2ccccc2)Cc2cc(C#N)ccc21` (configuration not stated): the inhibition in the assay with Plasmodium falciparum [1] was found to be 99%; with Plasmodium falciparum [2], 91%; in the assay on Plasmodium falciparum [3], 38%. In addition, the results for the pEC50 with Plasmodium falciparum [4] and in the assay with Plasmodium falciparum [5] were 6.78 and 6.48, respectively.
Turning to `Cn1cnc(S(=O)(=O)N(Cc2ccc(S(C)(=O)=O)cc2Cl)C2Cc3cc(C#N)ccc3N(Cc3cncn3C)C2)c1` (configuration not stated), the results for the inhibition in the assay on Plasmodium falciparum [1], in the assay with Plasmodium falciparum [2] and with Plasmodium falciparum [3] were 99%, 98% and 69%, respectively. Further, the pEC50 in the assay with Plasmodium falciparum [4] is 7.24; in the assay with Plasmodium falciparum [5], greater than 7.70.
Consider `COc1ccc(S(=O)(=O)N(Cc2ccccc2F)C2Cc3cc(C#N)ccc3N(Cc3cncn3C)C2)cc1` (configuration not stated), for which the inhibition in the assay with Plasmodium falciparum [1] is 66%; in the assay with Plasmodium falciparum [2], 22%; with Plasmodium falciparum [3] it was 13%. The pEC50 with Plasmodium falciparum [4] was 6.05; in the assay on Plasmodium falciparum [5], 6.00.
For `Cn1cncc1CN1CC(N(CC2CCN(C(=O)NC(C)(C)C)CC2)S(=O)(=O)c2ccccn2)Cc2cc(C#N)ccc21` (configuration not stated), the inhibition in the assay on Plasmodium falciparum [1] is 98%; with Plasmodium falciparum [2], 28%; in the assay on Plasmodium falciparum [3] it was 84%. In addition, the pEC50 was 6.49 in the assay on Plasmodium falciparum [4] and 6.82 with Plasmodium falciparum [5].
Turning to `Cn1cncc1CN1CC(N(CCNC(=O)OC(C)(C)C)S(=O)(=O)c2ccccn2)Cc2cc(C#N)ccc21` (configuration not stated), the inhibition in the assay on Plasmodium falciparum [1] is 91%; in the assay on Plasmodium falciparum [2], 48%; in the assay on Plasmodium falciparum [3], 9%. Moreover, the pEC50 in the assay on Plasmodium falciparum [4] is 6.64; in the assay on Plasmodium falciparum [5], 6.62.
In the case of `COC(=O)N1CCC(CN(C2Cc3cc(C#N)ccc3N(Cc3cncn3C)C2)S(=O)(=O)CS(C)(=O)=O)CC1` (configuration not stated), the inhibition is 15% in the assay on Plasmodium falciparum [1], 0% with Plasmodium falciparum [2] and 0% in the assay on Plasmodium falciparum [3]. The pEC50 in the assay with Plasmodium falciparum [4] and in the assay on Plasmodium falciparum [5] was less than 5.30 each time.
Consider `Cn1cnc(S(=O)(=O)N(Cc2ccc(C(F)(F)F)o2)C2Cc3cc(C#N)ccc3N(Cc3cncn3C)C2)c1` (configuration not stated), for which the inhibition stood at 97% with Plasmodium falciparum [1], 96% in the assay on Plasmodium falciparum [2] and 54% with Plasmodium falciparum [3]. In addition, the pEC50 in the assay on Plasmodium falciparum [4] is 7.11; in the assay on Plasmodium falciparum [5], 7.12.
For the compound `Cn1cncc1CN1CC(N(Cc2ccc(S(C)(=O)=O)cc2)S(=O)(=O)c2cncn2C)Cc2cc(C#N)ccc21` (configuration not stated), the values for the inhibition in the assay with Plasmodium falciparum [1], with Plasmodium falciparum [2] and in the assay with Plasmodium falciparum [3] were 100%, 100% and 84%, respectively. The pEC50 with Plasmodium falciparum [4] and in the assay with Plasmodium falciparum [5] was greater than 7.70 each time.
Consider `Cc1cc(=O)n(CCCCN(C2Cc3cc(C#N)ccc3N(Cc3cncn3C)C2)S(=O)(=O)c2ccccn2)c(=O)n1C` (configuration not stated), for which the inhibition with Plasmodium falciparum [1] turned out to be 90%; in the assay on Plasmodium falciparum [2], 51%; in the assay with Plasmodium falciparum [3], 0%. Also, the pEC50 in the assay with Plasmodium falciparum [4] was 6.46; in the assay with Plasmodium falciparum [5], 6.70.
Consider `Cn1cncc1CN1CC(N(CCN)S(=O)(=O)c2ccccn2)Cc2cc(C#N)ccc21` (configuration not stated), for which the results for the inhibition in the assay with Plasmodium falciparum [1], with Plasmodium falciparum [2] and with Plasmodium falciparum [3] were 65%, 11% and 6%, respectively. In addition, the pEC50 in the assay with Plasmodium falciparum [4] was 5.57; in the assay on Plasmodium falciparum [5], less than 5.30.
For `COC(=O)c1ccsc1S(=O)(=O)N(CC1CCN(C(=O)OC)CC1)C1Cc2cc(C#N)ccc2N(Cc2cncn2C)C1` (configuration not stated), the inhibition with Plasmodium falciparum [1] is 92%; in the assay with Plasmodium falciparum [2] it was 61%; in the assay with Plasmodium falciparum [3] it was 10%. For the same compound, the pEC50 with Plasmodium falciparum [4] is 5.64; with Plasmodium falciparum [5], 5.72.
On to `Cn1cncc1CN1CC(N(CC(=O)O)S(=O)(=O)c2ccccn2)Cc2cc(C#N)ccc21` (configuration not stated), for which the values for the inhibition with Plasmodium falciparum [1], in the assay with Plasmodium falciparum [2] and with Plasmodium falciparum [3] were 81%, 33% and 6%, respectively. Moreover, the pEC50 is 5.68 in the assay with Plasmodium falciparum [4] and 5.59 with Plasmodium falciparum [5].
For the compound `Cn1cncc1CN1CC(N(CCc2ccc(F)cc2)S(=O)(=O)c2ccccn2)Cc2cc(C#N)ccc21` (configuration not stated), the inhibition in the assay with Plasmodium falciparum [1] was 96%; in the assay with Plasmodium falciparum [2] it was 71%; with Plasmodium falciparum [3] it was 9%. Also, the pEC50 in the assay with Plasmodium falciparum [4] was 6.70; with Plasmodium falciparum [5], 6.19.
For `Cn1cnc(CN2CC(N(CC(=O)NC(C)(C)C)S(=O)(=O)c3cn(C)cn3)Cc3cc(-c4ccccc4)ccc32)c1` (configuration not stated), in that order: 97%, 73%, 23%, 6.42 and 6.40.
Take `Cn1cnc(S(=O)(=O)N(Cc2cc3nsnc3cc2Cl)C2Cc3cc(C#N)ccc3N(Cc3cncn3C)C2)c1` (configuration not stated): the inhibition in the assay with Plasmodium falciparum [1] worked out at 90%; in the assay on Plasmodium falciparum [2], 58%; with Plasmodium falciparum [3], 0%. The pEC50 was 5.52 in the assay on Plasmodium falciparum [4] and 5.43 in the assay with Plasmodium falciparum [5].
Take `Cn1cnc(CN2CC(N(CCS(C)(=O)=O)S(=O)(=O)c3cn(C)cn3)Cc3cc(-c4ccccc4)ccc32)c1` (configuration not stated): the inhibition in the assay with Plasmodium falciparum [1] worked out at 99%; in the assay on Plasmodium falciparum [2] it was 91%; in the assay with Plasmodium falciparum [3], 29%. The pEC50 is 6.40 in the assay with Plasmodium falciparum [4] and 6.15 in the assay with Plasmodium falciparum [5].
Regarding `COC(=O)N1CCC(CN(C2Cc3cc(C#N)ccc3N(Cc3cncn3C)C2)S(=O)(=O)c2cncn2C)CC1` (configuration not stated), the results for the inhibition in the assay on Plasmodium falciparum [1], in the assay with Plasmodium falciparum [2] and in the assay on Plasmodium falciparum [3] were 99%, 99% and 72%, respectively. Further, the pEC50 is 8.52 in the assay with Plasmodium falciparum [4] and 8.80 with Plasmodium falciparum [5].
Take `Cn1cnc(S(=O)(=O)N(Cc2ccc(C#N)cc2)C2Cc3cc(C#N)ccc3N(Cc3cncn3C)C2)c1` (configuration not stated): the inhibition turned out to be 96% in the assay with Plasmodium falciparum [1], 90% in the assay on Plasmodium falciparum [2] and 54% in the assay on Plasmodium falciparum [3]. The pEC50 with Plasmodium falciparum [4] was 7.15; with Plasmodium falciparum [5] it was 7.26.
Take `Cn1cnc(CN2CC(N(CC(=O)NC(C)(C)C)S(=O)(=O)c3ccccn3)Cc3cc(-c4ccccc4)ccc32)c1` (configuration not stated): the inhibition came out at 11% in the assay with Plasmodium falciparum [1], 6% in the assay on Plasmodium falciparum [2] and 6% in the assay with Plasmodium falciparum [3]. The pEC50 in the assay with Plasmodium falciparum [4] was less than 5.30; with Plasmodium falciparum [5] it was 5.52.
Take `Cn1cnc(S(=O)(=O)N(Cc2ccc3nonc3c2)C2Cc3cc(C#N)ccc3N(Cc3cncn3C)C2)c1` (configuration not stated): the inhibition came out at 99% with Plasmodium falciparum [1], 95% with Plasmodium falciparum [2] and 30% in the assay on Plasmodium falciparum [3]. The pEC50 in the assay on Plasmodium falciparum [4] is 7.25; with Plasmodium falciparum [5] it was 7.19.
Turning to `CCN(C1Cc2cc(-c3ccccc3)ccc2N(Cc2cncn2C)C1)S(=O)(=O)c1cn(C)cn1` (configuration not stated), the figures for the inhibition in the assay on Plasmodium falciparum [1], in the assay on Plasmodium falciparum [2] and in the assay with Plasmodium falciparum [3] were 86%, 29% and 10%, respectively. For the same compound, the pEC50 in the assay with Plasmodium falciparum [4] is 5.30; in the assay with Plasmodium falciparum [5], less than 5.30.
On the same counts, the results for `COC(=O)N1CCC(CN(C2Cc3cc(C#N)ccc3N(Cc3cncn3C)C2)S(=O)(=O)c2sccc2C)CC1` (configuration not stated) are 95%, 66%, 18%, 7.26 and 7.12.
In the case of `Cn1cnc(S(=O)(=O)N(CCN2CCCCC2)C2Cc3cc(C#N)ccc3N(Cc3cncn3C)C2)c1` (configuration not stated), the inhibition turned out to be 93% in the assay on Plasmodium falciparum [1], 62% in the assay on Plasmodium falciparum [2] and 9% in the assay with Plasmodium falciparum [3]. Moreover, the pEC50 in the assay with Plasmodium falciparum [4] was 6.70; in the assay with Plasmodium falciparum [5] it was 6.52.
On the same counts, the results for `Cn1cncc1CN1CC(N(CC(=O)NC(C)(C)C)S(=O)(=O)CCN2C(=O)c3ccccc3C2=O)Cc2cc(C#N)ccc21` (configuration not stated) are 60%, 21%, 14%, less than 5.30 and less than 5.30.
Turning to `Cn1cnc(S(=O)(=O)N(CC(=O)OC(C)(C)C)C2Cc3cc(C#N)ccc3N(Cc3cncn3Cc3ccccc3)C2)c1` (configuration not stated), the inhibition came to 45% with Plasmodium falciparum [2] and 22% in the assay with Plasmodium falciparum [3]. The pEC50 is 6.82 in the assay on Plasmodium falciparum [4] and 6.85 with Plasmodium falciparum [5].
Regarding `Cn1cncc1CN1CC(N(Cc2cccc(-n3cncn3)c2)S(=O)(=O)c2ccccn2)Cc2cc(C#N)ccc21` (configuration not stated), the inhibition was determined as 53% in the assay on Plasmodium falciparum [1] and 11% with Plasmodium falciparum [2]. The values for the pEC50 in the assay on Plasmodium falciparum [4] and with Plasmodium falciparum [5] were 6.35 and 6.23, respectively.
For `Cn1cncc1CN1CC(N(Cc2cccnc2)S(=O)(=O)c2ccccn2)Cc2cc(C#N)ccc21` (configuration not stated), in that order: 95%, 89%, 6.98 and 6.31.
